According to ChEMBL document CHEMBL4219167, “Disulfiram-based disulfides as narrow-spectrum antibacterial agents” (Bioorg Med Chem Lett, 2018):
Converted amounts (≈) assume the structure as drawn.

How the values were obtained:
Burkholderia multivorans = experiment: Antibacterial activity against Burkholderia multivorans CF2 after 20 hrs by broth microdilution assay; type: functional; details: CF2, 20 h
Summary of the method: (§1)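 Medium is tryptic soy broth, 37°C. Overnight culture is adjusted to 0.5 McFarland, diluted 1:100 and exposed to serial dilutions (test agents from 1 mM or 1 mg/mL DMSO stocks; control antibiotics in water). Incubation lasts 20 h. MIC is the lowest concentration with no visible growth.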

Streptococcus agalactiae = experiment: Antibacterial activity against Streptococcus agalactiae SGBS005 after 20 hrs by broth microdilution assay; type: functional; details: SGBS005, 20 h
Enterococcus faecium = experiment: Antibacterial activity against vancomycin-resistant Enterococcus faecium ATCC 700221 after 20 hrs by broth microdilution assay; type: functional; details: ATCC 700221, 20 h
Summary of the method: (§2)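 Brain heart infusion broth at 37°C; E. faecium under 5% CO2. Cells at 0.5 McFarland are diluted 1:100 and exposed to serial dilutions (DMSO stocks 1 mM or 1 mg/mL; controls in water).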

Listeria monocytogenes = experiment: Antibacterial activity against Listeria monocytogenes Gibson after 20 hrs by broth microdilution assay; type: functional; summary of the method: as §2
Escherichia coli = experiment: Antibacterial activity against Escherichia coli DC10B after 20 hrs by broth microdilution assay; type: functional; summary of the method: as §1
Staphylococcus aureus [1] = experiment: Antibacterial activity against methicillin-resistant Staphylococcus aureus; type: functional
Staphylococcus aureus [2] = experiment: Antibacterial activity against vancomycin-intermediate resistant Staphylococcus aureus AR-217 after 20 hrs by broth microdilution assay; type: functional; details: AR-217, 20 h
Yersinia enterocolitica = experiment: Antibacterial activity against Yersinia enterocolitica WA-314 after 20 hrs by broth microdilution assay; type: functional; details: WA-314, 20 h
Summary of the method: (§3)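 Yersinia cultured in tryptic soy broth at 28°C. A 0.5 McFarland suspension diluted 1:100 receives serial dilutions of agents from 1 mM or 1 mg/mL DMSO stocks; control antibiotics are in water.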

Staphylococcus aureus [3] = experiment: Synergistic antibacterial activity against vancomycin-resistant Staphylococcus aureus HIP14300 assessed as vancomycin MIC after 20 hrs by checkerboard microdilution assay; type: functional; details: HIP14300, 20 h
Streptococcus pyogenes = experiment: Antibacterial activity against Streptococcus pyogenes H293 after 20 hrs by broth microdilution assay; type: functional; details: H293, 20 h
Acinetobacter baumannii = experiment: Antibacterial activity against Acinetobacter baumannii AB5075 after 20 hrs by broth microdilution assay; type: functional; details: AB5075, 20 h
Yersinia pestis [4] = experiment: Antibacterial activity against Yersinia pestis Kuma D7 after 20 hrs by broth microdilution assay; type: functional; details: Kuma D7, 20 h
Staphylococcus aureus [5] = experiment: Synergistic antibacterial activity against vancomycin-resistant Staphylococcus aureus HIP14300 after 20 hrs in presence of vancomycin by checkerboard microdilution assay; type: functional; details: HIP14300, 20 h
Staphylococcus aureus [6] = experiment: Antibacterial activity against methicillin-resistant Staphylococcus aureus COL after 20 hrs by broth microdilution assay; type: functional
Brucella neotomae = experiment: Antibacterial activity against Brucella neotomae 5K33 after 20 hrs by broth microdilution assay; type: functional; details: 5K33, 20 h
Bacillus cereus = experiment: Antibacterial activity against Bacillus cereus Gibson 971 after 20 hrs by broth microdilution assay; type: functional; details: Gibson 971, 20 h
Burkholderia cepacia = experiment: Antibacterial activity against Burkholderia cepacia UCB 717 after 20 hrs by broth microdilution assay; type: functional; details: UCB 717, 20 h; summary of the method: as §1
[7] = test system: Staphylococcus epidermidis; experiment: Synergistic antibacterial activity against vancomycin-intermediate resistant Staphylococcus epidermidis NRS53 after 20 hrs in presence of vancomycin by checkerboard microdilution assay; type: functional; details: NRS53, 20 h
HepG2 = experiment: Cytotoxicity against human HepG2 cells assessed as reduction in cell viability after 72 hrs by MTT assay; type: cell-based; details: HepG2, 72 h
Proteus mirabilis = experiment: Antibacterial activity against Proteus mirabilis HM-752 after 20 hrs by broth microdilution assay; type: functional; details: HM-752, 20 h; summary of the method: as §1
[8] = test system: Yersinia pseudotuberculosis; experiment: Antibacterial activity against Yersinia pseudotuberculosis P61 after 20 hrs by broth microdilution assay; type: functional; details: P61, 20 h; summary of the method: as §3
Yersinia pestis [9] = experiment: Antibacterial activity against Yersinia pestis Kim D2 after 20 hrs by broth microdilution assay; type: functional; details: Kim D2, 20 h
Shigella dysenteriae = experiment: Antibacterial activity against Shigella dysenteriae Newcastle 1934 after 20 hrs by broth microdilution assay; type: functional; details: Newcastle 1934, 20 h; summary of the method: as §1
Staphylococcus aureus [10] = experiment: Antibacterial activity against vancomycin-resistant Staphylococcus aureus HIP14300 after 20 hrs by broth microdilution assay; type: functional; details: HIP14300, 20 h
Citrobacter freundii = experiment: Antibacterial activity against Citrobacter freundii 4_7_47CFAA after 20 hrs by broth microdilution assay; type: functional
Summary of the method: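 Brucella broth, 37°C, 5% CO2. Inoculum is 0.5 McFarland diluted 1:100, with serial drug dilutions from DMSO stocks (1 mM or 1 mg/mL) and control antibiotics in water.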

Vibrio cholerae = experiment: Antibacterial activity against Vibrio cholerae TS D4 after 20 hrs by Todd Hewitt broth broth microdilution method; type: functional; details: TS D4, 20 h
Streptococcus pneumoniae = experiment: Antibacterial activity against Streptococcus pneumoniae TCH8431 after 20 hrs by broth microdilution assay; type: functional; details: TCH8431, 20 h
Rhodococcus erythropolis = experiment: Antibacterial activity against Rhodococcus erythropolis SK121 after 20 hrs by broth microdilution assay; type: functional; details: SK121, 20 h
Summary of the method: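 R. erythropolis grown in brain heart infusion broth at 30°C. A 0.5 McFarland suspension diluted 1:100 is treated with serial dilutions from 1 mM or 1 mg/mL DMSO stocks; control antibiotics are in water.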

[11] = test system: Staphylococcus epidermidis; experiment: Synergistic antibacterial activity against vancomycin-intermediate resistant Staphylococcus epidermidis NRS53 assessed as vancomycin MIC after 20 hrs by checkerboard microdilution assay; type: functional; details: NRS53, 20 h
[12] = test system: Staphylococcus epidermidis; experiment: Antibacterial activity against vancomycin-intermediate resistant Staphylococcus epidermidis NRS6 after 20 hrs by broth microdilution assay; type: functional; details: NRS6, 20 h
[13] = test system: Staphylococcus epidermidis; experiment: Antibacterial activity against vancomycin-intermediate resistant Staphylococcus epidermidis NRS53 after 20 hrs by broth microdilution assay; type: functional; details: NRS53, 20 h
Francisella tularensis = experiment: Antibacterial activity against Francisella tularensis Utah 112 after 20 hrs by broth microdilution assay; type: functional; details: Utah 112, 20 h
Staphylococcus aureus [14] = experiment: Synergistic antibacterial activity against vancomycin-intermediate resistant Staphylococcus aureus AR-217 assessed as vancomycin MIC after 20 hrs by checkerboard microdilution assay; type: functional; details: AR-217, 20 h
Klebsiella pneumoniae = experiment: Antibacterial activity against Klebsiella pneumoniae 700603 after 20 hrs by broth microdilution assay; type: functional; details: Klebsiella pneumoniae, 700603, 20 h; summary of the method: as §1
Pseudomonas aeruginosa = experiment: Antibacterial activity against Pseudomonas aeruginosa ATCC 15442 after 20 hrs by broth microdilution assay; type: functional; details: ATCC 15442, 20 h; summary of the method: as §1
Corynebacterium striatum = experiment: Antibacterial activity against Corynebacterium striatum FS-1 after 20 hrs by broth microdilution assay; type: functional; details: FS-1, 20 h
Micrococcus luteus = experiment: Antibacterial activity against Micrococcus luteus SK58 after 20 hrs by broth microdilution assay; type: functional; details: SK58, 20 h
Bacillus anthracis [15] = experiment: Antibacterial activity against Bacillus anthracis Weybridge after 20 hrs by broth microdilution assay; type: functional
Salmonella typhi = experiment: Antibacterial activity against Salmonella typhi Ty2 after 20 hrs by Todd Hewitt broth broth microdilution method; type: functional, Salmonella enterica subsp. enterica serovar Typhi str. Ty2; details: Salmonella enterica
Bacillus anthracis [16] = experiment: Antibacterial activity against Bacillus anthracis Ames 35 after 20 hrs by broth microdilution assay; type: functional; details: Ames 35, 20 h
Bacillus anthracis [17] = experiment: Antibacterial activity against Bacillus anthracis UM23-1 after 20 hrs by broth microdilution assay; type: functional; details: UM23-1, 20 h
Bacillus anthracis [18] = experiment: Antibacterial activity against Bacillus anthracis Sterne 34F2 after 20 hrs by broth microdilution assay; type: functional; details: Sterne 34F2, 20 h

| Compound | MIC (Burkholderia multivorans) [µM] | MIC (Streptococcus agalactiae) [µM] | MIC (Enterococcus faecium) [µM] | MIC (Listeria monocytogenes) [µM] | MIC (Escherichia coli) [µM] | MIC (Staphylococcus aureus [2]) [µM] | MIC (Yersinia enterocolitica) [µM] | MIC (Streptococcus pyogenes) [µM] | MIC (Acinetobacter baumannii) [µM] | MIC (Yersinia pestis [4]) [µM] | MIC (Staphylococcus aureus [6]) [µM] | MIC (Brucella neotomae) [µM] | MIC (Bacillus cereus) [µM] | MIC (Burkholderia cepacia) [µM] | IC50 (HepG2) [µM] | MIC (Proteus mirabilis) [µM] | MIC [8] [µM] | MIC (Staphylococcus aureus [10]) [µM] | MIC (Streptococcus pneumoniae) [µM] | MIC [12] [µM] | further results |
| --- | --- | --- | --- | --- | --- | --- | --- | --- | --- | --- | --- | --- | --- | --- | --- | --- | --- | --- | --- | --- | --- |
| CCN(CC)C(=S)SSC(=S)N(CC)CC | 32 (≈ 9.49 µg/mL) | > 32 | > 32 | > 32 | > 32 | 8 (≈ 2.37 µg/mL) | > 32 | 16 (≈ 4.74 µg/mL) | > 32 | 32 (≈ 9.49 µg/mL) | 32 (≈ 9.49 µg/mL) | > 32 | 4 (≈ 1.19 µg/mL) | > 32 | 38 | > 32 | > 32 | 32 (≈ 9.49 µg/mL) | > 32 | 32 (≈ 9.49 µg/mL) | MIC (Staphylococcus aureus [1]): 4 to 32 µg/mL (≈ 13.5 to 108 µM); MIC (Staphylococcus aureus [3]): 8 µg/mL; MIC (Staphylococcus aureus [5]): 2 µg/mL; MIC [7]: 2 µg/mL; MIC (Yersinia pestis [9]): 32 µM (≈ 9.49 µg/mL); MIC (Shigella dysenteriae): > 32 µM; MIC (Citrobacter freundii): > 32 µM; MIC (Vibrio cholerae): > 32 µM; MIC (Rhodococcus erythropolis): 16 µM (≈ 4.74 µg/mL); MIC [11]: 4 µg/mL; MIC [13]: 4 µg/mL (≈ 13.5 µM); MIC (Francisella tularensis): 32 µM (≈ 9.49 µg/mL); MIC (Staphylococcus aureus [14]): 2 µg/mL; MIC (Klebsiella pneumoniae): > 32 µM; MIC (Pseudomonas aeruginosa): > 32 µM; MIC (Corynebacterium striatum): > 32 µM; MIC (Micrococcus luteus): 32 µM (≈ 9.49 µg/mL) |
| CN[C@H](CC(C)C)C(=O)N[C@H]1C(=O)N[C@@H](CC(N)=O)C(=O)N[C@H]2C(=O)N[C@H]3C(=O)N[C@H](C(=O)N[C@H](C(=O)O)c4cc(O)cc(O)c4-c4cc3ccc4O)[C@H](O)c3ccc(c(Cl)c3)Oc3cc2cc(c3O[C@@H]2O[C@H](CO)[C@@H](O)[C@H](O)[C@H]2O[C@H]2C[C@](C)(N)[C@H](O)[C@H](C)O2)Oc2ccc(cc2Cl)[C@H]1O [VANCOMYCIN] | – | ≤ 0.5 | > 32 | – | – | – | – | ≤ 0.5 | – | – | 1 (≈ 1.45 µg/mL) | – | – | – | – | – | – | > 32 | ≤ 0.5 | 8 (≈ 11.6 µg/mL) | MIC [13]: 8 µg/mL (≈ 5.52 µM) |
| CCCCCCSSC(=S)N(CC)CC [DIETHYLCARBAMO(DITHIOPEROXO)THIOATE] | > 32 | > 32 | > 32 | 8 (≈ 2.12 µg/mL) | > 32 | 4 (≈ 1.06 µg/mL) | > 32 | > 32 | > 32 | 32 (≈ 8.5 µg/mL) | 16 (≈ 4.25 µg/mL) | > 32 | 2 (≈ 0.531 µg/mL) | > 32 | 51 | > 32 | > 32 | 8 (≈ 2.12 µg/mL) | > 32 | 8 (≈ 2.12 µg/mL) | MIC (Bacillus anthracis [15]): 8 µM (≈ 2.12 µg/mL); MIC (Salmonella typhi): > 32 µM; MIC (Yersinia pestis [9]): 32 µM (≈ 8.5 µg/mL); MIC (Shigella dysenteriae): > 32 µM; MIC (Citrobacter freundii): > 32 µM; MIC (Vibrio cholerae): > 32 µM; MIC (Bacillus anthracis [16]): 4 µM (≈ 1.06 µg/mL); MIC (Rhodococcus erythropolis): 8 µM (≈ 2.12 µg/mL); MIC (Bacillus anthracis [17]): 2 µM (≈ 0.531 µg/mL); MIC (Bacillus anthracis [18]): 4 µM (≈ 1.06 µg/mL); MIC (Francisella tularensis): 32 µM (≈ 8.5 µg/mL); MIC (Klebsiella pneumoniae): > 32 µM; MIC (Pseudomonas aeruginosa): > 32 µM; MIC (Corynebacterium striatum): 16 µM (≈ 4.25 µg/mL); MIC (Micrococcus luteus): 16 µM (≈ 4.25 µg/mL) |
